Read-outs that look alike come from different tables or passages of the source. Each block holds one molecule with its values, some of them ahead of it.
Assays:
Format in all cases: cell-based, Plasmodium falciparum
P. falciparum 3D7 [1] = conditions: 48 h; for effect on parasitaemia compared with the control: 2.5 nM compound alone
P. falciparum 3D7 [2] = conditions: 72 h; for IC50: asynchronous culture, 0.0019–2 µM, ± standard error of the mean; for reduction of P. falciparum parasitaemia by 50%: at the concentrations tested (0.0019–2 µM)
P. falciparum 3D7 [3] = experiment: Competition of TCAMS compounds; conditions: for effect on the increase in parasitaemia promoted by melatonin: 2.5 nM compound with 100 nM melatonin; for effect on the increase in parasitaemia promoted by melatonin / effect on the increase in parasitaemia promoted by serotonin: 48 h; for effect on the increase in parasitaemia promoted by serotonin: 2.5 nM compound with 250 nM serotonin; for classification on the serotonin/melatonin pathway in the parasite: from effects in presence and absence of serotonin or melatonin
Procedure, shortened: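 Asynchronous P. falciparum 3D7 cultures (1% parasitaemia, 2% haematocrit) were given 2.5 nM test compound with or without 250 nM serotonin or 100 nM melatonin. Incubation was 48 h at 37 °C under mixed gas, with a DMSO solvent control. Cells were stained with SYBR Green-I (1:10,000) and MitoTracker Deep Red (50 nM) for 20 min at 37 °C, then parasitaemia was read by flow cytometry. Survival is relative to solvent; triplicate, 3 independent experiments.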

[4] = read-out: IC50 (nM) 3D7, Table 1
[5] = Plasmodium falciparum, 3D7, 72 h, read-out: IC50 (nM) 3D7, Table 1

SMILES: COc1ccc2[nH]cc(CCNC(C)=O)c2c1 [Melatonin, melatonin, reference compound]
increase of P. falciparum parasitaemia compared with the control (P. falciparum 3D7 [1]; 100 nM): 15.05%

SMILES: NCCc1c[nH]c2ccc(O)cc12 [Serotonin, serotonin, reference compound]
increase of P. falciparum parasitaemia compared with the control (P. falciparum 3D7 [1]; 250 nM): 11.86%

IC50 (P. falciparum 3D7 [2]; [4]): 759 ± 131 nM
SMILES: COc1ccc(CN2C(=S)N(Cc3ccccc3)C(=O)C2CC(=O)Nc2ccccc2)cc1OC (centres unmarked) [TCMDC-123874, COc1ccc(CN2C(CC(= O)Nc3ccccc3)C(= O)N(Cc3ccccc3)C2 = S)cc1OC]

SMILES: Brc1ccc(Nc2nc(NCc3ccccc3)c3ccccc3n2)cc1 [TCMDC-124574, Brc1ccc(Nc2nc(NCc3ccccc3)c3ccccc3n2)cc1]
IC50 (P. falciparum 3D7 [2]; [5]): 619 ± 213 nM

IC50 (P. falciparum 3D7 [2]; [4]): 80.2 ± 18.9 nM
SMILES: COc1ccc(C2CC(=O)C3=C(C2)NC(C)=C(C(=O)OC(C)C)C3c2cccc(O)c2)cc1OC (centres unmarked) [TCMDC-125636, COc1ccc(cc1OC)C1CC(= O)C2 = C(C1)NC(C) = C(C2c1cccc(O)c1)C(= O)OC(C)C]

IC50 (P. falciparum 3D7 [2]; [5]): 909 ± 65.1 nM
SMILES: CCCCCC(C)C(C)c1cc(O)c2c(c1)OC(C)(C)CC2(O)c1ccnn1C (centres unmarked) [TCMDC-131795, CCCCCC(C)C(C)c1cc(O)c2c(OC(C)(C)CC2(O)c2ccnn2C)c1]

SMILES: O=C1CCCN1CCCNCc1ccc(-c2ccc(-c3nc4cc(C(F)(F)F)ccc4[nH]3)s2)cc1 [TCMDC-132764, OC(= O)C(F)(F)F.FC(F)(F)c1ccc2[nH]c(nc2c1)-c1ccc(s1)-c1ccc(CNCCCN2CCCC2 = O)cc1]
IC50 (P. falciparum 3D7 [2]; [4]): 259 ± 49.4 nM

SMILES: Fc1ccc2[nH]c(-c3cccc(-c4ccc(CN5CCN(c6ccncc6)CC5)cc4)c3)nc2c1 [TCMDC-132918, OC(= O)C(F)(F)F.Fc1ccc2[nH]c(nc2c1)-c1cccc(c1)-c1ccc(CN2CCN(CC2)c2ccncc2)cc1]
IC50 (P. falciparum 3D7 [2]; [4]): 68.4 ± 6.93 nM

SMILES: Cn1nccc1C(=O)NCCNCc1ccc(-c2ccc(-c3nc4cc(C(F)(F)F)ccc4[nH]3)s2)cc1 [TCMDC-133018, OC(= O)C(F)(F)F.Cn1nccc1C(= O)NCCNCc1ccc(cc1)-c1ccc(s1)-c1nc2cc(ccc2[nH]1)C(F)(F)F]
IC50 (P. falciparum 3D7 [2]; [4]): 284 ± 125 nM

SMILES: Clc1ccc2nccc(N3CCC(CN4CCC(c5c[nH]c6ccccc56)CC4)CC3)c2c1 [TCMDC-134281, OC(= O)C(F)(F)F.Clc1ccc2nccc(N3CCC(CN4CCC(CC4)c4c[nH]c5ccccc45)CC3)c2c1]
IC50 (P. falciparum 3D7 [2]; [4]): 72.9 ± 10 nM

SMILES: COc1ccc(NC(=O)[C@H](CC(C)C)Nc2cc(C)nc(NCCc3ccccc3)n2)cc1 [TCMDC-134778, OC(= O)C(F)(F)F.COc1ccc(NC(= O)[C@H](CC(C)C)Nc2cc(C)nc(NCCc3ccccc3)n2)cc1]
IC50 (P. falciparum 3D7 [2]; [4]): 497 ± 99.5 nM

IC50 (P. falciparum 3D7 [2]; [5]): 434 ± 81.2 nM
SMILES: COc1cc2nc(NCCc3ccccc3)nc(NCCCc3ccccc3)c2cc1OC [TCMDC-135301, COc1cc2nc(NCCc3ccccc3)nc(NCCCc3ccccc3)c2cc1OC]
effect on the increase in parasitaemia promoted by melatonin (P. falciparum 3D7 [3]): able to inhibit the increase in parasitaemia partially | effect on the increase in parasitaemia promoted by serotonin (P. falciparum 3D7 [3]): unable to prevent the effect of the neurotransmitter on P. falciparum parasitaemia | effect on parasitaemia compared with the control (P. falciparum 3D7 [1]): induced a significant increase in parasitaemia | increase in parasitaemia (P. falciparum 3D7 [1]; 2.5 nM): 9.69%

SMILES: O=C(c1ccc(F)cc1)N1CCOC(CCN2CCC(c3ccccc3)CC2)(c2ccc(Cl)c(Cl)c2)C1 (centres unmarked) [TCMDC-135334, Fc1ccc(cc1)C(= O)N1CCOC(CCN2CCC(CC2)c2ccccc2)(C1)c1ccc(Cl)c(Cl)c1]
reduction of P. falciparum parasitaemia by 50% (P. falciparum 3D7 [2]): could not reduce P. falciparum parasitaemia by 50%

IC50 (P. falciparum 3D7 [2]; [4]): 442 ± 78.8 nM
SMILES: COc1cc(NC(=O)N2CCOC(CCN3CCC4(CCc5ccccc54)CC3)(c3ccc(Cl)c(Cl)c3)C2)cc(OC)c1 (centres unmarked) [TCMDC-135338, COc1cc(NC(= O)N2CCOC(CCN3CCC4(CCc5ccccc45)CC3)(C2)c2ccc(Cl)c(Cl)c2)cc(OC)c1]

SMILES: CCOc1ccc(C(=O)N2CCOC(CCN3CCC(c4ccccc4)CC3)(c3ccc(Cl)c(Cl)c3)C2)cc1 (centres unmarked) [TCMDC-135344, CCOc1ccc(cc1)C(= O)N1CCOC(CCN2CCC(CC2)c2ccccc2)(C1)c1ccc(Cl)c(Cl)c1]
IC50 (P. falciparum 3D7 [2]; [4]): 462 ± 185 nM

IC50 (P. falciparum 3D7 [2]; [4]): 75.5 ± 18.2 nM
SMILES: COc1cc(NC(=O)N2CCOC(CCN3CCC4(CCc5ccccc54)CC3)(c3ccc(Cl)c(Cl)c3)C2)cc(OC)c1OC (centres unmarked) [TCMDC-135346, COc1cc(NC(= O)N2CCOC(CCN3CCC4(CCc5ccccc45)CC3)(C2)c2ccc(Cl)c(Cl)c2)cc(OC)c1OC]

IC50 (P. falciparum 3D7 [2]; [5]): 1210 ± 315 nM
SMILES: COc1cc2nc(NCCc3ccccc3)nc(N(C)Cc3ccccc3)c2cc1OC [TCMDC-135385, COc1cc2nc(NCCc3ccccc3)nc(N(C)Cc3ccccc3)c2cc1OC]
effect on the increase in parasitaemia promoted by melatonin (P. falciparum 3D7 [3]): unable to block their effects on the erythrocyte cycle | effect on the increase in parasitaemia promoted by serotonin (P. falciparum 3D7 [3]): unable to prevent the effect of the neurotransmitter on P. falciparum parasitaemia | effect on parasitaemia compared with the control (P. falciparum 3D7 [1]): induced a significant increase in parasitaemia

IC50 (P. falciparum 3D7 [2]; [5]): 734 ± 162 nM
SMILES: COc1cc2nc(NCCc3ccccc3)nc(NCc3cc(C)no3)c2cc1OC [TCMDC-135435, COc1cc2nc(NCCc3ccccc3)nc(NCc3cc(C)no3)c2cc1OC]
effect on the increase in parasitaemia promoted by melatonin (P. falciparum 3D7 [3]): able to inhibit the increase in parasitaemia partially | effect on the increase in parasitaemia promoted by serotonin (P. falciparum 3D7 [3]): unable to prevent the effect of the neurotransmitter on P. falciparum parasitaemia | effect on parasitaemia compared with the control (P. falciparum 3D7 [1]): did not significantly affect parasitaemia compared with the control

IC50 (P. falciparum 3D7 [2]; [5]): 287 ± 24.2 nM
SMILES: COc1cc2nc(NCCc3ccccc3)nc(NCc3cnn(C)c3C)c2cc1OC [TCMDC-135459, COc1cc2nc(NCCc3ccccc3)nc(NCc3cnn(C)c3C)c2cc1OC]
effect on the increase in parasitaemia promoted by melatonin (P. falciparum 3D7 [3]): unable to block their effects on the erythrocyte cycle | effect on the increase in parasitaemia promoted by serotonin (P. falciparum 3D7 [3]): unable to prevent the effect of the neurotransmitter on P. falciparum parasitaemia | effect on parasitaemia compared with the control (P. falciparum 3D7 [1]): induced a significant increase in parasitaemia

IC50 (P. falciparum 3D7 [2]; [4]): 336 ± 176 nM
SMILES: COc1ccc2ncc(F)c([C@H](O)CN3CCC(NCc4ccc5c(c4)NC(=O)CO5)CC3)c2c1 [TCMDC-135829, Cl.COc1ccc2ncc(F)c([C@H](O)CN3CCC(CC3)NCc3ccc4OCC(= O)Nc4c3)c2c1]

IC50 (P. falciparum 3D7 [2]; [4]): 110 ± 46.2 nM
SMILES: Cc1cc(NC(=O)NCCN2CCC(NC(=O)c3ccc(Cl)cc3)CC2)c2ccccc2n1 [TCMDC-136171, Cc1cc(NC(= O)NCCN2CCC(CC2)NC(= O)c2ccc(Cl)cc2)c2ccccc2n1]

IC50 (P. falciparum 3D7 [2]; [5]): 216 ± 15.4 nM
SMILES: CCN(CCNc1nc(NCCc2cnc[nH]2)nc(N(CCC#N)Cc2ccccc2)n1)c1cccc(C)c1 [TCMDC-139258, CCN(CCNc1nc(NCCc2cnc[nH]2)nc(n1)N(CCC#N)Cc1ccccc1)c1cccc(C)c1]

IC50 (P. falciparum 3D7 [2]; [4]): 98.2 ± 25.1 nM
SMILES: COc1cc(C)nc2ccc(NC(=O)c3ccc(C(=O)Nc4ccc5nc(C)cc(OC)c5c4)cc3)cc12 [TCMDC-139502, COc1cc(C)nc2ccc(NC(= O)c3ccc(cc3)C(= O)Nc3ccc4nc(C)cc(OC)c4c3)cc12]

SMILES: O=C(/C=C/c1ccc(Cl)c(Cl)c1)Nc1cccc(CN2CCC(c3c[nH]c4ccc(O)cc34)CC2)c1 [TCMDC-139634, Oc1ccc2[nH]cc(C3CCN(Cc4cccc(NC(= O)\C = C\c5ccc(Cl)c(Cl)c5)c4)CC3)c2c1]
effect on the increase in parasitaemia promoted by melatonin (P. falciparum 3D7 [3]): could inhibit the increase in parasitaemia promoted by melatonin thoroughly | effect on the increase in parasitaemia promoted by serotonin (P. falciparum 3D7 [3]): able to inhibit the increase in parasitaemia | classification on the serotonin/melatonin pathway in the parasite (P. falciparum 3D7 [3]): potential partial agonists of this pathway in the parasite | IC50 (P. falciparum 3D7 [2]; [4]): 346 ± 47.5 nM | effect on parasitaemia compared with the control (P. falciparum 3D7 [1]): induced a significant increase in parasitaemia

SMILES: O=C(/C=C/c1ccc(Cl)c(Cl)c1)N1CCC(CN2CCC(c3c[nH]c4ccc(O)cc34)CC2)CC1 [TCMDC-139786, Oc1ccc2[nH]cc(C3CCN(CC4CCN(CC4)C(= O)\C = C\c4ccc(Cl)c(Cl)c4)CC3)c2c1]
effect on the increase in parasitaemia promoted by melatonin (P. falciparum 3D7 [3]): could inhibit the increase in parasitaemia promoted by melatonin thoroughly | effect on the increase in parasitaemia promoted by serotonin (P. falciparum 3D7 [3]): partially inhibited the increase in parasitaemia promoted by serotonin | classification on the serotonin/melatonin pathway in the parasite (P. falciparum 3D7 [3]): potential partial agonists of this pathway in the parasite | IC50 (P. falciparum 3D7 [2]; [4]): 138 ± 23.9 nM | effect on parasitaemia compared with the control (P. falciparum 3D7 [1]): induced a significant increase in parasitaemia

SMILES: CS(=O)(=O)Nc1ccc2[nH]cc(C3CCN(CC4CCN(C(=O)/C=C/c5ccc(Cl)c(Cl)c5)CC4)CC3)c2c1 [TCMDC-139813, CS(= O)(= O)Nc1ccc2[nH]cc(C3CCN(CC4CCN(CC4)C(= O)\C = C\c4ccc(Cl)c(Cl)c4)CC3)c2c1]
effect on the increase in parasitaemia promoted by melatonin (P. falciparum 3D7 [3]): able to inhibit the increase in parasitaemia partially | effect on the increase in parasitaemia promoted by serotonin (P. falciparum 3D7 [3]): partially inhibited the increase in parasitaemia promoted by serotonin | IC50 (P. falciparum 3D7 [2]; [4]): 116 ± 49.1 nM | effect on parasitaemia compared with the control (P. falciparum 3D7 [1]): did not significantly affect parasitaemia compared with the control

SMILES: O=C(NC1CCC(CN2CCC(c3c[nH]c4ccccc34)CC2)CC1)c1cc(-c2ccc(F)cc2F)ccc1O (centres unmarked) [TCMDC-139894, Oc1ccc(cc1C(= O)NC1CCC(CN2CCC(CC2)c2c[nH]c3ccccc23)CC1)-c1ccc(F)cc1F]
reduction of P. falciparum parasitaemia by 50% (P. falciparum 3D7 [2]): could not reduce P. falciparum parasitaemia by 50%

SMILES: O=C(Nc1ccccc1)N(Cc1cccc(-c2cccc(CNCc3ccc4c(c3)OCO4)c2)c1)C1CCN(Cc2ccccc2)CC1 [TCMDC-140590, OC(= O)C(F)(F)F.O = C(Nc1ccccc1)N(Cc1cccc(c1)c1cccc(CNCc2ccc3OCOc3c2)c1)C1CCN(Cc2ccccc2)CC1]
IC50 (P. falciparum 3D7 [2]; [4]): 285 ± 144 nM

IC50 (P. falciparum 3D7 [2]; [4]): 215 ± 27.9 nM
SMILES: CC[C@H](NC(=O)c1c(CC2CCN(CC(C)=O)CC2)c(-c2ccccc2)nc2ccccc12)c1ccccc1 [TCMDC-141946, CC[C@H](NC(= O)c1c(CC2CCN(CC(C) = O)CC2)c(nc2ccccc12)-c1ccccc1)c1ccccc1]
